Measured values as given in ChEMBL document CHEMBL4196208, “Antiproliferative Sesquiterpenoids from Ligularia rumicifolia with Diverse Skeletons” (J Nat Prod, 2018).
The source made the active and inactive calls. The rule behind the calls is not given here.

What was measured:
Assay type in all cases: functional, cell-based
[1] = tested on: HeLa; assay: Antiproliferative activity against human HeLa cells after 72 hrs by MTT assay
How it was run: (§1)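 Human tumour lines HGC-27 (stomach), A-549 (lung), HeLa (cervical) and MV4-11 (leukemia) tested in a standard MTT assay, with taxol as positive control. Each assay repeated more than three times. IC50 calculated by the Reed and Muench method, reported as mean ± SD.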

[2] = tested on: HGC-27; assay: Antiproliferative activity against human HGC27 cells after 72 hrs by MTT assay; conditions: for IC50: HGC-27, 72 h; how it was run: as §1
[3] = tested on: A549; assay: Antiproliferative activity against human A549 cells after 72 hrs by MTT assay; conditions: for IC50: A549, 72 h; how it was run: as §1
[4] = tested on: MV4-11; assay: Antiproliferative activity against human MV411 cells after 72 hrs by MTT assay; conditions: for IC50: MV4-11, 72 h; how it was run: as §1

Structure (SMILES) | Activity [1] | Activity [2] | Activity [3] | Activity [4] | IC50 [1] | IC50 [2] | IC50 [3] | IC50 [4]
C=C(C)[C@@H]1C[C@@]2(C)C(=CC1=O)CC[C@@H](O)[C@@H]2C | inactive | inactive | inactive | inactive | – | – | – | –
C/C=C(/C)C(=O)OC(CC=C(C)C)/C(C)=C1\C[C@@H](O)C(C)=C(OC(C)=O)C1=O (some centres not stated) | inactive | inactive | inactive | inactive | – | – | – | –
C=C1[C@H]2[C@@H](/C(=C\C)C(=O)[C@H]2OC(=O)C(C)CC)[C@H]([C@@]2(C)CO2)[C@@H](OC(=O)/C(C)=C\C)[C@H]1OC(=O)/C=C(\C)CC (some centres not stated) | inactive | inactive | inactive | inactive | – | – | – | –
C/C=C(/C)C(=O)O[C@@H]1CCC2=CC(=O)[C@H]([C@]3(C)CO3)C[C@]2(C)[C@H]1C | inactive | inactive | inactive | inactive | – | – | – | –
C=C(C)[C@@H]1C[C@@]2(C)C(=CC1=O)CC[C@@H](OC(=O)C=C(C)C)[C@@H]2C | inactive | inactive | inactive | inactive | – | – | – | –
C=C(C(CC=C(C)C)OC(=O)/C(C)=C\C)[C@@H]1C[C@H](O)[C@](C)(OC)C(=O)[C@H]1OC(C)=O (some centres not stated) | inactive | inactive | inactive | inactive | – | – | – | –
C=C1[C@H]2[C@@H]([C@@H]([C@@H](C)OC)C(=O)[C@H]2OC(=O)C(C)CC)[C@H]([C@@]2(C)CO2)[C@@H](OC(=O)C(C)CC)[C@H]1OC(=O)/C=C(\C)CC (some centres not stated) | inactive | inactive | inactive | inactive | – | – | – | –
C=C(C)[C@@H]1C[C@@]2(C)C(=CC1=O)[C@H](O)C[C@@H](OC(=O)/C(C)=C\C)[C@@H]2C | – | – | – | – | 5.7 µM | 7.2 µM | 13.5 µM | 2.5 µM
C=C(C(CC=C(C)C)OC(=O)/C(C)=C\C)[C@@H]1[C@@H](O)[C@@H](OC(=O)/C(C)=C/C)[C@](C)(O)C(=O)[C@H]1OC(C)=O (some centres not stated) | inactive | inactive | inactive | inactive | – | – | – | –
C=C1[C@H]2[C@@H](/C(=C/C)C(=O)[C@H]2OC(=O)C(C)CC)[C@H]([C@@]2(C)CO2)[C@@H](OC(=O)C(C)CC)[C@H]1OC(=O)/C=C(\C)CC (some centres not stated) | inactive | inactive | inactive | inactive | – | – | – | –
C=C(C(CC=C(C)C)OC(=O)/C(C)=C\C)[C@@H]1[C@H](OC(=O)/C(C)=C\C)[C@@H]2O[C@]2(C)C(=O)[C@H]1OC(C)=O (some centres not stated) | inactive | inactive | inactive | inactive | – | – | – | –
C=C1[C@H]2[C@@H](/C(=C\C)C(=O)[C@H]2OC(=O)C(C)CC)[C@H]([C@@]2(C)CO2)[C@@H](OC(=O)CC(C)CC)[C@H]1OC(=O)/C=C(\C)CC (some centres not stated) | inactive | inactive | inactive | inactive | – | – | – | –
C=C1CO[C@H]2C[C@@H]1Cc1c2ccc(O)c1C | inactive | inactive | inactive | inactive | – | – | – | –
C=C(C(CC=C(C)C)OC(=O)/C(C)=C\C)[C@@H]1[C@@H](O)[C@@H](OC(=O)/C(C)=C\C)[C@](C)(O)C(=O)[C@H]1OC(C)=O (some centres not stated) | inactive | inactive | inactive | inactive | – | – | – | –
C=C(C)[C@@H]1C[C@@]2(C)C(=CC1=O)[C@@H](O)C[C@@H](OC(=O)/C(C)=C\C)[C@@H]2C | – | – | – | – | 2.4 µM | 2.1 µM | 6.3 µM | 0.5 µM
C=C(c1ccc(C)c(O)c1O)C(CC=C(C)C)OC(=O)/C(C)=C\C (configuration not stated) | inactive | inactive | inactive | inactive | – | – | – | –
C=C1[C@H]2[C@@H](/C(=C/C)C(=O)[C@H]2OC(=O)C(C)CC)[C@H]([C@@]2(C)CO2)[C@@H](OC(=O)CC(C)CC)[C@H]1OC(=O)/C=C(\C)CC (some centres not stated) | inactive | inactive | inactive | inactive | – | – | – | –
C=C1[C@@H]2[C@H](OC(=O)C(C)CC)[C@H](OC(C)=O)[C@H]([C@@H](C)OC(=O)C[C@@H](C)O)[C@H]2[C@H]([C@@]2(C)CO2)[C@@H](OC(=O)/C(C)=C\C)[C@H]1OC(=O)/C=C(\C)CC (some centres not stated) | – | – | – | – | 8.4 µM | 6.1 µM | 12.5 µM | 9 µM
C=C(C(CC=C(C)C)OC(=O)/C(C)=C\C)[C@@H]1C[C@H](O)[C@](C)(OC)C(=O)[C@H]1OC(=O)/C(C)=C\C (some centres not stated) | inactive | inactive | inactive | inactive | – | – | – | –

Structure (SMILES) | Activity [1] | Activity [2] | Activity [3] | Activity [4] | IC50 [1] | IC50 [2] | IC50 [3] | IC50 [4]
C/C=C(/C)C(=O)O[C@@H]1CCC2=CC(=O)[C@@H]([C@@]3(C)CO3)C[C@]2(C)[C@H]1C | inactive | inactive | inactive | inactive | – | – | – | –
C=C1[C@H]2[C@@H](/C(=C/C)C(=O)[C@H]2OC(=O)C(C)CC)[C@H]([C@@]2(C)CO2)[C@@H](OC(=O)/C(C)=C\C)[C@H]1OC(=O)/C=C(\C)CC (some centres not stated) | inactive | inactive | inactive | inactive | – | – | – | –
C=C(C(CC=C(C)C)OC(=O)/C(C)=C\C)[C@@H]1C[C@@H]2O[C@]2(C)C(=O)[C@@H]1OC(C)=O (some centres not stated) | inactive | inactive | inactive | inactive | – | – | – | –
C=C(C(/C=C/C(C)(C)O)OC(=O)/C(C)=C\C)[C@@H]1[C@H](OC(=O)/C(C)=C\C)[C@@H]2O[C@]2(C)C(=O)[C@H]1OC(C)=O (some centres not stated) | inactive | inactive | inactive | inactive | – | – | – | –
C=C(C(CC=C(C)C)OC(=O)/C(C)=C\C)[C@@H]1C(=O)C(OC(C)=O)=C(C)[C@H](O)[C@H]1OC(=O)/C(C)=C\C (some centres not stated) | – | – | – | – | 6.3 µM | 2.2 µM | 9.8 µM | 2.9 µM
C=C(C)[C@@H]1C[C@@]2(C)C(=CC1=O)CC[C@@H](OC(=O)/C(C)=C\C)[C@@H]2C | inactive | inactive | inactive | inactive | – | – | – | –
C=C(C)[C@@H]1C[C@@]2(C)C(=CC1=O)CC[C@@H](OC(=O)/C(C)=C/C)[C@@H]2C | inactive | inactive | inactive | inactive | – | – | – | –
C=C(C)[C@@H]1C[C@@]2(C)C(=CC1=O)CC[C@@H](OC(=O)CC(C)C)[C@@H]2C | – | – | – | – | 6.6 µM | 5.3 µM | 9.7 µM | 7.5 µM
C=C1[C@H]2[C@@H]([C@@H]([C@@H](C)OC)C(=O)[C@H]2OC(=O)C(C)CC)[C@H]([C@@]2(C)CO2)[C@@H](OC(=O)/C(C)=C\C)[C@H]1OC(=O)/C=C(\C)CC (some centres not stated) | inactive | inactive | inactive | inactive | – | – | – | –
C=C(C(CC=C(C)C)OC(=O)/C(C)=C\C)[C@H]1C[C@@H](O)C(C)=C(OC(C)=O)C1=O (some centres not stated) | inactive | inactive | inactive | inactive | – | – | – | –
C=C1[C@H]2[C@H]([C@H]([C@@]3(C)CO3)[C@@H](OC(=O)/C(C)=C\C)[C@H]1OC(=O)/C=C(\C)CC)[C@@H](CC)C(=O)[C@H]2OC(=O)C(C)CC (some centres not stated) | inactive | inactive | inactive | inactive | – | – | – | –
C=C1[C@@H]2[C@H](OC(=O)C(C)CC)[C@H](OC(C)=O)[C@H]([C@@H](C)OC(=O)C[C@@H](C)O)[C@H]2[C@H]([C@@]2(C)CO2)[C@@H](OC(=O)CC(C)CC)[C@H]1OC(=O)/C=C(\C)CC (some centres not stated) | inactive | inactive | inactive | inactive | – | – | – | –
C=C(C(CC=C(C)C)OC(=O)/C(C)=C\C)[C@@H]1C[C@H](Cl)[C@](C)(O)C(=O)[C@H]1OC(C)=O (some centres not stated) | inactive | inactive | inactive | inactive | – | – | – | –
C=C(C)[C@@H]1CCc2ccc(O)c(C)c2C1 | inactive | inactive | inactive | inactive | – | – | – | –
C=C1[C@H]2[C@@H](/C(=C\C)C(=O)[C@H]2OC(=O)C(C)CC)[C@H]([C@@]2(C)CO2)[C@@H](OC(=O)C(C)CC)[C@H]1OC(=O)/C=C(\C)CC (some centres not stated) | inactive | inactive | inactive | inactive | – | – | – | –
C=C(C(CC=C(C)C)OC(=O)/C(C)=C\C)[C@@H]1[C@@H](O)[C@@H]2O[C@]2(C)C(=O)[C@H]1OC(C)=O (some centres not stated) | inactive | inactive | inactive | inactive | – | – | – | –
C/C=C(/C)C(=O)OC1=C(C)[C@H](O)C/C(=C(/C)C(CC=C(C)C)OC(=O)/C(C)=C\C)C1=O (some centres not stated) | inactive | inactive | inactive | inactive | – | – | – | –
CC(=O)O[C@H]1C(=O)[C@@]2(C)[C@H]([C@H](OC(=O)c3ccccc3)[C@]3(O)C[C@H](OC(=O)[C@H](O)[C@@H](NC(=O)c4ccccc4)c4ccccc4)C(C)=C1C3(C)C)[C@]1(OC(C)=O)CO[C@@H]1C[C@@H]2O [PACLITAXEL] | – | – | – | – | 0.046 µM | 0.028 µM | 0.051 µM | 0.017 µM
C=C(C)[C@@H]1C[C@@]2(C)C(=CC1=O)CC[C@@H](OC(=O)CC(C)CC)[C@@H]2C (some centres not stated) | – | – | – | – | 3.3 µM | 3.6 µM | 6.6 µM | 1.1 µM
